Article PMC9043769 (RSC Advances, 2021)
Like-named read-outs stand apart in the source and are kept apart here.

Tests used:
[1] = system: MCF-7 (ER+ breast adenocarcinoma) cells; assay: MTT cytotoxicity assay, 72 h; format: cell-based, human; conditions: for IC50: read-out: IC50, after 72 h incubation, MCF-7
In short: (§1)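 Cell lines (ATCC) grown in DMEM with […], 10% FCS and antibiotic–antimycotic at 37 °C, 5% CO2. […] IC50 was calculated from means of at least two or three independent experiments in triplicate or quadruplicate.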

[2] = system: MDA-MB-231 (ER− breast adenocarcinoma) cells; assay: MTT cytotoxicity assay, 72 h; format: cell-based, human; conditions: read-out: IC50, after 72 h incubation, MDA-MB-231
In short: as §1

[3] = system: PC-3 prostate cancer cells; assay: MTT cytotoxicity assay, 72 h; format: cell-based, human
In short: as §1

[4] = system: HeLa cervical carcinoma cells; assay: MTT cytotoxicity assay, 72 h; format: cell-based, human
In short: as §1

[5] = system: HT-29 colon adenocarcinoma cells; assay: MTT cytotoxicity assay, 72 h; format: cell-based, human; conditions: read-out: IC50, after 72 h incubation, HT-29
In short: as §1

[6] = system: A549 lung adenocarcinoma cells; assay: MTT cytotoxicity assay, 72 h; format: cell-based, human; conditions: read-out: IC50, after 72 h incubation, A549
In short: as §1

[7] = system: MRC-5 normal fetal lung fibroblasts; assay: MTT cytotoxicity assay, 72 h; format: cell-based, human; conditions: read-out: IC50, after 72 h incubation, MRC-5
[8] = system: CEM T-lymphoblastic leukemia cells; assay: alamarBlue; format: cell-based, human; conditions: read-out: IC50, after 72 h incubation, CEM
In short: (§2)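 CEM cells grown in RPMI 1640 with 20% FBS; G-361 and BJ cells in DMEM with 10% FBS. All media had 2 mM L-glutamine and 1% penicillin-streptomycin, 37 °C, 5% CO2. Six concentrations of compound, 0.2–50 μM (3× dilution), were applied for 72 h, with a resazurin (alamarBlue) read-out. IC50 came from means of at least two or three independent experiments in triplicate or quadruplicate.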

[9] = system: G-361 malignant melanoma cells; assay: alamarBlue; format: cell-based, human; conditions: read-out: IC50, after 72 h incubation, G-361
In short: as §2

[10] = system: BJ human foreskin fibroblasts; assay: alamarBlue; format: cell-based; conditions: read-out: IC50, after 72 h incubation, BJ, normal fibroblasts
In short: as §2

SMILES	IC50 ([1]; MTT, 72 h)	IC50 ([2]; MTT, 72 h)	IC50 ([3]; read-out: IC50, after 72 h incubation, PC-3, MTT)	IC50 ([4]; read-out: IC50, after 72 h incubation, HeLa, MTT)	IC50 ([5]; MTT, 72 h)	IC50 ([6]; MTT, 72 h)	IC50 ([7]; MTT, 72 h, normal cells)	IC50 [8]	IC50 [9]	IC50 [10]	IC50 ([1]; Homo sapiens, MCF7, 72 h)	Toxicity toward MCF-7 tumor cells (in words) ([1]; MTT, 72 h)	IC50 ([2]; Homo sapiens, MDA-MB-231, 72 h)	IC50 ([3]; Homo sapiens, read-out: IC50, after 72 h incubation, PC-3)	IC50 ([4]; Homo sapiens, HeLa, read-out: IC50, after 72 h incubation, HeLa)	IC50 ([5]; Homo sapiens, HT-29, 72 h)	IC50 ([6]; Homo sapiens, A549, 72 h)	IC50 ([7]; Homo sapiens, MRC5, 72 h)
N.N.[Cl][Pt][Cl] [Cis-Pt, cisplatin]	1.6 µM	2.6 µM	4.5 µM	2.1 µM	4.1 µM	3.2 µM	0.2 µM	0.8 µM	4.5 µM	9.6 µM	–	–	–	–	–	–	–	–
C[C@]12CCC(=O)C(O)=C1CC[C@@H]1[C@@H]2CC[C@]2(C)C(=O)CC[C@@H]12 [For, formestane]	–	–	–	–	–	–	–	–	–	–	> 100 µM	no toxicity	19.6 µM	26.4 µM	3.4 µM	> 100 µM	38.6 µM	> 100 µM
